Assay outcomes: PubChem, several laboratories
CSC inhib = cancer stem cell inhibition; cancer stem cell-like cells viability, luminescence; inhibition, % at 7.5 µM; 300,000 tested, 1.1% active; AID 2717; in the data active means inhibition above about 75%; inconclusive means no clear call, values can overlap the other calls; tested in HMLE shEcad cells
Beta cell apopt = blocks beta cell apoptosis | AID 435005 | INS-1E cytokine-induced death, ATP luminescence, 48 h; percent of positive-control rescue, neutral wells zero | protection from apoptosis, % (test concentration not listed) | 300,000 tested, 0.8% active;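 active means Every replicate reaches about 75%, or at least half do and their mean reaches it too, limit read from the data; inconclusive means At least half of replicates reach the limit but their mean does not; inactive means Under half of replicates reach the limit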;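 further: 0% = cytokine-treated negative control wells and 100% = positive control rescue; higher means more ATP so stronger rescue from cytokine killing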
UPR XBP1 act = activators of adaptive arm of unfolded protein response (XBP1); CHO-XBP1 luciferase reporter, IRE1-XBP1 UPR activation, luminescence; percent of tunicamycin response, DMSO as zero; activation, % at 20 µM; 330,000 tested, 0.33% active; AID 463104;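 active means versus positive control, 20 µM dose yields 30% or more activation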;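 further: 100% = tunicamycin at 10 µg/mL and 0% = DMSO only wells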
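Assay system: IRE1-XBP1 luciferase reporter CHO line. Input: 1000 cells/well. Buffer or medium: F12 with 10% serum. Doses: 20 µM, 1% DMSO. Times: overnight seeding at 37 °C, 6 h compound treatment at 37 °C. Technique: Steady-Glo luciferase glow luminescence, 10 min after reagent addition.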
SKKanGAS inh = blocks kanamycin growth of S. pyogenes SKKanGAS strain | 300,000 tested, 1.3% active | BacTiter-Glo, 6 h | inhibition, % at 7.5 µM;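 active means mean replicate score, as percent of positive control median, at least 50; inconclusive means mean below 50 but one replicate at or above 50; inactive means mean and every replicate below 50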;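 further: strain carries kanamycin resistance gene driven by streptokinase promoter and grows in 40 µg/ml kanamycin; loss of luminescence reflects streptokinase promoter inhibition or plain growth inhibition; 0% = median of DMSO wells and 100% = positive control at its reference dose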
Mdm2-MdmX inh = human Mdm2/MdmX binding inhibition; O15151+Q00987; SaOS-2 split-luciferase Mdm2/MdmX complementation, luminescence; inhibition, % at 8 µM; 330,000 tested, 3% active; AID 485346;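 active means inhibition of at least 50% at 8 µM in the primary screen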
Target sequence (O15151 whole entry, looked up): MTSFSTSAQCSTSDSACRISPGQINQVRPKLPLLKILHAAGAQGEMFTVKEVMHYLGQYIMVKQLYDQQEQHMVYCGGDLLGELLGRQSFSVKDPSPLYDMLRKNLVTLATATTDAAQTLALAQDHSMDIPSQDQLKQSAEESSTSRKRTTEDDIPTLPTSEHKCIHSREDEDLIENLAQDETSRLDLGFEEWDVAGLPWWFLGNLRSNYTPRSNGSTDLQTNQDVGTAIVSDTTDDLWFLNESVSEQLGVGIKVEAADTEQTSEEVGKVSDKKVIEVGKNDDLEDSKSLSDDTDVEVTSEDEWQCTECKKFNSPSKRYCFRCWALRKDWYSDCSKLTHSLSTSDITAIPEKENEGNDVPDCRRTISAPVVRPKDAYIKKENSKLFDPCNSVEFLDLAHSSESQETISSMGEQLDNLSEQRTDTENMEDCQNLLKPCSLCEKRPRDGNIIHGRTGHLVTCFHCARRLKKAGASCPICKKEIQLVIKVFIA
Target sequence (Q00987 whole entry, looked up): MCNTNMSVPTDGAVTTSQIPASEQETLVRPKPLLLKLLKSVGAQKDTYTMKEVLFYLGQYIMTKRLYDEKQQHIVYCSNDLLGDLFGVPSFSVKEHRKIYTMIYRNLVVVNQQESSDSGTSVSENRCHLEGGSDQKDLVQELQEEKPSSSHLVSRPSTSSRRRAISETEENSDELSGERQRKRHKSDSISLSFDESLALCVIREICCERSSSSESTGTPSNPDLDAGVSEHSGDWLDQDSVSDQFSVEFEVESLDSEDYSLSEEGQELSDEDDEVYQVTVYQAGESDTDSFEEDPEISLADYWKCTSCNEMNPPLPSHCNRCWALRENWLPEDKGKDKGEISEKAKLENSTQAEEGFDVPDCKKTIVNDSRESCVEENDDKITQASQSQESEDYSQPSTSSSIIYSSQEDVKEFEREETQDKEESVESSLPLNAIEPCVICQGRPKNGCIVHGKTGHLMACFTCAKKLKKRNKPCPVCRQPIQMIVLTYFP
CHOP UPR activ = apoptotic UPR (CHOP) activation | CHO-CHOP luciferase reporter, luminescence; percent of tunicamycin response over DMSO baseline | activation, % at 10 µM | 330,000 tested, 0.34% active;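 active means at 10 µM dose, activation of 40% or more, normalized to positive control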;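 further: 100% = tunicamycin at 10 µg/mL and 0% = DMSO alone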
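Test system: CHO-CHOP cells, stable luciferase reporter of PERK-eIF2a-CHOP signalling | Quantity: 500 CHO-CHOP cells per well | Buffer or medium: F12 plus 10% serum | Compound dosing: 10 µM single point, 0.5% DMSO | Schedule: 6 h compound treatment, 37 °C | Signal: Luciferase luminescence | Control set: Tunicamycin high control, DMSO low control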
UPR CHOP confirm = confirmation of apoptotic unfolded protein response (CHOP) activators; AID 463112; activation, % at 10 µM; shares compounds with CHOP UPR activ; 1,000 tested, 64% active; CHO-CHOP cells, CHOP-luciferase reporter luminescence; percent of tunicamycin response, DMSO as zero; in the data active means activation above about 33%;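 further: 0% = DMSO wells and 100% = tunicamycin 10 µg/mL wells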
Active calls of the source: *; ? = inconclusive; · = not tested or not shown. Hits are enriched below; roughly 4.8% of the tested compounds scored in any of these assays.

SMILES	CSC inhib	Beta cell apopt	UPR XBP1 act	SKKanGAS inh	Mdm2-MdmX inh	CHOP UPR activ	UPR CHOP confirm
CCCCCC[N+](C)(C)CCSSCC[N+](C)(C)CCCCCC	-2.8	-1.1	-0.6	3.9	-23.3	-0.4	·
Cc1oc2c(O)c(O)ccc2c(=O)c1-c1cnn(-c2ccccc2)c1	54.6	-2.1	5.8	2.2	10.9	114.0*	13.7
CN1CCN(C(=O)c2cccc(NS(=O)(=O)c3ccc(Br)cc3)c2)CC1	·	-3.2	-2.7	·	21.9	0.3	·
COC(=O)C1=C(C(=O)OC)SC2(S1)C(C(=O)OC)=C(C(=O)OC)SC1=C2c2cccc(C)c2NC1(C)C	0.8	4.9	3.2	9.7	-3.4	40.5*	18.9
Oc1ccc(-c2cn3ccccc3n2)cc1O	4.4	0.7	-1.5	-0.6	-41.1	154.7*	33.5*
CC(C)c1ccccc1NC(=O)Cn1c(/C=C/c2ccccc2)nc2ccccc21	29.9	67.8	32.5*	-0.7	16.5	12.3	·
FC(F)(F)C1=Nc2cccc3cccc(c23)N1	·	·	-0.5	·	13.0	62.2*	26.7
O=[n+]1c2c(n([O-])c3cc(F)c(N4CCCC4)cc31)CCC2	-2.5	-2.0	23.6	1.2	-6.5	40.8*	-0.7
Oc1ccc(/C=N/N2CCCCC2)cc1O	32.1	11.6	5.3	0.0	-18.1	178.5*	38.0*
O=C(c1cccs1)N(C(=O)c1cccs1)c1ccc(Br)cn1	-12.3	13.4	85.8*	13.2	25.7	98.0*	59.0*
Oc1ccc(-c2csc(Nc3cccc4ccccc34)n2)cc1O	8.2	-7.6	10.0	20.0	-5.2	131.0*	141.9*
CCOc1cc(/C=C(/C#N)c2nc3ccccc3[nH]2)ccc1Oc1ccc([N+](=O)[O-])cn1	4.5	24.1	-0.2	13.3	48.7	10.3	·
CC(C)N=c1scc(-c2cccs2)n1/N=C/c1ccc(O)c(O)c1O	43.0	8.9	37.2*	·	-4.1	212.1*	150.1*
COc1ccc(Cc2nnc(SCC(=O)Nc3ccccc3C#N)o2)cc1	7.7	-2.5	-4.9	-2.7	-20.2	-1.2	·
COc1ccc(-c2ccc(C(C)=O)cc2)cc1[C@H]1[C@@H]2C=CCC[C@@]2(C)C(=O)N1Cc1ccccc1	67.6	13.1	2.8	·	41.3	1.5	·
CC(C)(C)c1ccc(OCC(=O)NCc2ccco2)c(Br)c1	9.3	-6.4	4.8	7.4	5.3	2.4	·
COc1ccc(Cc2n[nH]c(=S)n2NC(=O)Nc2ccc(Cl)c(Cl)c2)cc1	39.7	10.0	2.0	65.5*	-13.0	-0.6	·
CCOC(=O)c1c(NC(=O)CC2Nc3ccccc3NC2=O)sc(C)c1C (stereo not given)	-0.2	-2.8	-0.9	7.3	16.9	1.2	·
CN1C(=O)/C(=C/c2ccccc2F)Sc2ccc(C(=O)N3CCCC3)cc21	-14.0	3.8	-3.3	71.4*	39.3	-1.3	·
COc1ccc(NC(=O)Cn2nnc(C(=O)NCc3cccs3)c2N)cc1Cl	2.5	·	-2.8	?	41.7	0.4	·
COC(=O)c1ccc(/C=C/C(=O)c2ccc(OC)c(OC)c2)cc1	·	-2.9	-5.6	4.5	13.3	0.9	·
CCOc1ccc(-n2c(N)c(C(=O)NCc3ccco3)c3nc4ccccc4nc32)cc1	5.4	-8.9	-1.9	17.0	24.3	3.3	·
O=C(Nc1nnc(C2CC2)s1)c1cc(-c2ccccc2)nn1-c1ccccc1	20.7	10.1	4.3	73.5*	25.6	-0.6	·
O=C1C=CC(=O)N1c1cccc(-c2ccccc2)c1	57.1	0.6	-7.4	22.1	-3.2	82.2*	10.3
Cc1ccc(NN2C(=O)C=C(c3ccccc3)C2=O)cc1	·	·	-10.0	18.1	13.7	54.4*	171.6*
SMILES	CSC inhib	Beta cell apopt	UPR XBP1 act	SKKanGAS inh	Mdm2-MdmX inh	CHOP UPR activ	UPR CHOP confirm
CCN1CCN(c2ncnc3c2cnn3-c2ccccc2)CC1	4.5	-3.1	-0.5	0.5	-14.1	14.8	·
Cc1csc(Nc2ccccc2C(F)(F)F)n1	-4.3	-5.9	1.1	9.2	7.0	2.9	·
Cc1cccc(OCCNC(=S)NC(=O)c2cncc(Br)c2)c1	-9.6	·	1.9	-4.2	12.8	1.7	·
FC(F)(F)c1cc(-c2ccccc2)nc(-n2cncn2)n1	0.9	1.6	0.2	-2.2	24.3	-1.4	·
O=S(=O)(c1ccc(S(=O)(=O)N2CCCC3(CCCCC3)C2)cc1)N1CCCCC1	-0.4	3.6	20.3	3.6	41.9	51.8*	2.3
COc1ccc(/C=C2/SC(=S)N(Cc3ccccc3)C2=O)cc1O	25.2	3.0	0.2	-1.2	13.7	4.1	·
Cc1ccc(-n2c(SCC(=O)Nc3ccc4c5c(cccc35)CC4)nc(O)c(C)c2=O)cc1	-0.1	-0.4	-2.0	-10.2	-4.3	5.6	·
COC(=O)c1sc2nc(C)cc(C)c2c1N	-0.7	·	-2.6	5.1	14.3	1.9	·
Cc1ccc(NNC(=O)c2ccno2)cc1C	66.8	5.6	-1.7	6.9	24.0	0.7	·
CCCCCCCCOc1ccc(C2OC34CCCCC3C(C#N)(C#N)C2(C#N)C(=N)O4)cc1 (stereo not given)	-4.2	-8.3	-1.9	2.8	13.0	45.0*	28.6
O=c1cc(-c2ccccc2)[nH]n1-c1nc2ccccc2s1	98.0*	4.9	-4.6	81.6*	43.3	0.4	·
CC(=O)n1cc([C@@H]2C=C(C(=O)NCc3ccccc3)O[C@H](OCc3ccc(CO)cc3)C2)c2ccccc21	16.0	5.8	-1.6	25.6	9.3	2.1	·
O=C(Nc1ccc(S(=O)(=O)N2CCOCC2)cc1)c1ccc([N+](=O)[O-])s1	63.2	90.1*	3.7	3.4	37.1	67.9*	4.4
O=C(CCl)c1ccc(Cc2ncc(C(F)(F)F)cc2Cl)s1	-15.7	2.7	7.6	54.5*	44.6	168.8*	169.1*
CCN1CSC(=S)N(Cc2ccccc2)C1	18.3	-8.4	0.2	-0.9	40.2	86.5*	90.7*
Cc1cnnn1-c1ccc(C(=O)CCl)cc1	4.3	-3.8	-7.2	-2.5	-5.3	131.8*	-9.3
CCOC(=O)c1nn(-c2ccccc2)c(=O)cc1OCC(=O)Nc1ccccc1OCC	-11.7	5.2	-1.1	1.2	18.9	0.3	·
O=C(O)c1ccc(Nc2nc(-c3ccc([N+](=O)[O-])cc3)nc3ccccc23)cc1	11.5	4.0	3.8	28.9	0.8	1.9	·
O=C(CCSCc1ccccc1F)NCc1ccc(F)cc1	-9.8	-7.1	-2.0	-8.6	22.7	-0.3	·
Cc1cnn(-c2cc(N/N=C/c3ccccc3)ncn2)c1	-7.0	3.3	7.4	-2.6	5.0	1.2	·
O=C(CN1C(=O)/C(=C/c2ccccc2F)Oc2ccccc21)N1CCN(c2ccccn2)CC1	-15.2	-1.1	3.5	1.1	39.4	3.5	·
